Measured values from different studies.
Compare with care: the assays were run in different laboratories.
ABL1 F317L phosphorylated: Tyrosine-protein kinase ABL1, phosphorylated (ABL1, Homo sapiens, UniProt P00519, F317L)
ABL1 non-phosphorylated: Tyrosine-protein kinase ABL1, non-phosphorylated (ABL1, Homo sapiens, UniProt P00519)
ABL1 Y253F: Tyrosine-protein kinase ABL1 (ABL1, Homo sapiens, UniProt P00519, Y253F)
ABL1 E255K: Tyrosine-protein kinase ABL1 (ABL1, Homo sapiens, UniProt P00519, E255K)
ABL1 F317I non-phosphorylated: Tyrosine-protein kinase ABL1, non-phosphorylated (ABL1, Homo sapiens, UniProt P00519, F317I)
ABL1 phosphorylated: Tyrosine-protein kinase ABL1, phosphorylated (ABL1, Homo sapiens, UniProt P00519)
ABL1 T315I phosphorylated: Tyrosine-protein kinase ABL1, phosphorylated (ABL1, Homo sapiens, UniProt P00519, T315I)
ABL1 E255K phosphorylated: Tyrosine-protein kinase ABL1, phosphorylated (ABL1, Homo sapiens, UniProt P00519, E255K)
ABL1 Q252H phosphorylated: Tyrosine-protein kinase ABL1, phosphorylated (ABL1, Homo sapiens, UniProt P00519, Q252H)
ABL1 F317L: Tyrosine-protein kinase ABL1 (ABL1, Homo sapiens, UniProt P00519, F317L)
ABL1 Y253F phosphorylated: Tyrosine-protein kinase ABL1, phosphorylated (ABL1, Homo sapiens, UniProt P00519, Y253F)

Structure (SMILES) | target | test | conditions | remaining binding [%]
CC(C)(O)c1cncc(-c2nc3ccc(F)cc3n2C2CC2)c1 | Tyrosine-protein kinase ABL1, non-phosphorylated (ABL1, Homo sapiens, UniProt P00519, H396P) | cell-free assay, competition with immobilised ligand | 1 µM | 85
CCN1CCN(Cc2ccc(C(=O)Nc3ccc(C)c(Oc4ccc5c(c4)CC(=O)N5)c3)cc2C(F)(F)F)CC1 | ABL1 F317L phosphorylated | binding, competition with immobilised ligand | 1 µM | 9.6
C=CC(=O)N1CCC(C(=O)NCC(=O)N2CCN(c3nc(-c4cnc(N)nc4C(F)F)nc(N4CCOCC4)n3)CC2)CC1 | ABL1 non-phosphorylated | binding, competition with immobilised ligand | 1 µM | 80
CN1CCN(c2ccc(Nc3nccc(-c4cccc([N+](=O)[O-])c4)n3)cc2C(F)(F)F)CC1 | ABL1 Y253F | binding | 10 µM | 4
COc1ccnn2ncc(-c3ccnc(N(C)C)n3)c12 | ABL1 E255K | binding | 1 µM | 86
COc1cnc(Nc2cccc(S(N)(=O)=O)c2)nc1N1CCN(c2ccccc2)CC1 | Tyrosine-protein kinase ABL1, non-phosphorylated (ABL1, Homo sapiens, UniProt P00519, T315I) | binding, competition with immobilised ligand | 1 µM | 89
C[C@@]1(Cc2ccc(C#N)cc2)C(=O)N(c2cc(Cl)cc(Cl)c2)c2ncc(C(=O)NC3(c4nc(C5CCC5)no4)CC3)n21 | ABL1 F317I non-phosphorylated | binding, competition with immobilised ligand | 1 µM | 94
N#Cc1ccccc1CSc1nnc2c(n1)[nH]c1ccccc12 | ABL1 phosphorylated | binding, competition with immobilised ligand | 10 µM | 94
c1cnn2ncc(-c3ccnc(N4CCC45COC5)n3)c2c1 | ABL1 non-phosphorylated | binding | 1 µM | 68
c1cncc(-c2cccc(Nc3nccc(NC4CCCCC4)n3)c2)c1 | Tyrosine-protein kinase ABL1, phosphorylated (ABL1, Homo sapiens, UniProt P00519, M351T) | binding, competition with immobilised ligand | 10 µM | 38
CN(C)c1ncc(F)c(-c2cnn3ncccc23)n1 | ABL1 non-phosphorylated | binding, competition with immobilised ligand | 1 µM | 89
O=C(c1ccc(Nc2ncc(Cl)c(-c3ccc(Cl)s3)n2)cc1)N1CCC(N2CCCC2)CC1 | ABL1 T315I phosphorylated | binding, competition with immobilised ligand | 1 µM | 1.1
CC(C)(C)c1ccc(-c2nc(CBr)nn2-c2cccc(O)c2)cc1 | ABL1 E255K phosphorylated | cell-free assay, competition with immobilised ligand | 10 µM | 74
CC(=O)N1CCC(c2ccc(C(=O)NC(=N)N)cc2C(F)(F)F)CC1 | ABL1 Q252H phosphorylated | cell-free assay, competition with immobilised ligand | 1 µM | 100
C[C@H]1CCN(c2nccc(-c3cnn4ncccc34)n2)C1 | ABL1 F317L | binding | 1 µM | 82
O=C(NCCCN1CCOCC1)c1ccc(Nc2ncc(Cl)c(-c3ccc(Cl)s3)n2)cc1 | ABL1 non-phosphorylated | binding, competition with immobilised ligand | 1 µM | 26
O=C(NCC1CCOCC1)c1n[nH]cc1NC(=O)c1c(F)cccc1F | ABL1 F317L phosphorylated | binding, competition with immobilised ligand | 1 µM | 88
CN(C(=O)c1ccccc1)c1cc(N(C)c2ccc3c(c2)CCc2ccc(C(=O)NCCN4CCOCC4)cc2C3=O)ccc1F | ABL1 F317L phosphorylated | cell-free assay, competition with immobilised ligand | 1 µM | 68

Structure (SMILES) | target | test | conditions | remaining binding [%]
COc1ncc2cc3ccccc3nc2c1C#N | ABL1 Y253F phosphorylated | cell-free assay, competition with immobilised ligand | 5 µM | 92
N[C@@H]1CCN(c2nccc(-c3cnn4ncccc34)n2)C1 | ABL1 Y253F | binding | 1 µM | 62
Cc1cnc(Nc2ccc(C(=O)N3CCC(N4CCCC4)CC3)cc2)nc1-c1cc2ccccc2s1 | ABL1 E255K phosphorylated | binding, competition with immobilised ligand | 1 µM | 1.4
CN(C)c1nccc(-c2cnc3ncccn23)n1 | ABL1 E255K | binding | 1 µM | 42
CNC(=O)[C@@H]1CC[C@@H](n2c(-c3ccc4cnccc4c3)nc3ccc(C(=O)NCc4cccc(C(N)=O)c4)cc32)C1 | ABL1 Y253F phosphorylated | binding, competition with immobilised ligand | 1 µM | 100
Nc1ncc2c(n1)-c1c([nH]c3ccc(C#CC4CC4)cc13)CCCC2 | ABL1 Y253F phosphorylated | binding, competition with immobilised ligand | 1 µM | 95
CS(=O)(=O)NCC[C@H](NC(=O)c1cncc2c1cnn2-c1ccc(F)cc1)c1ccnc(S(C)(=O)=O)c1 | ABL1 Y253F phosphorylated | cell-free assay, competition with immobilised ligand | 1 µM | 95
O=C(Nc1c[nH]nc1C(=O)NC1CCNCC1)c1cc(F)cc(F)c1 | ABL1 E255K phosphorylated | binding, competition with immobilised ligand | 1 µM | 100
C[C@@H](c1ccc(-n2cnc3c(N)ncnc32)cc1)N1CCc2nn(C)c(Cc3ccccc3)c2C1=O | ABL1 non-phosphorylated | binding, competition with immobilised ligand | 0.1 µM | 15
F[C@@H]1CCN(c2nccc(-c3cnn4ncccc34)n2)C1 | ABL1 F317L | binding | 1 µM | 100
O=C(c1ccc(Nc2ncc(Cl)c(-c3cc4ccccc4s3)n2)cc1)N1CCC(N2CCCC2)CC1 | ABL1 phosphorylated | binding, competition with immobilised ligand | 1 µM | 26
COc1cccc(CNC(=O)c2nc3scc(COCc4ccc(C(=O)O)cc4)c3c(=O)[nH]2)c1 | ABL1 Y253F phosphorylated | cell-free assay, competition with immobilised ligand | 1 µM | 84.6
O=C(NCCCN1CCOCC1)c1ccc(Nc2nccc(-c3cc4ccccc4s3)n2)cc1 | Tyrosine-protein kinase ABL1, non-phosphorylated (ABL1, Homo sapiens, UniProt P00519, Q252H) | binding, competition with immobilised ligand | 1 µM | 34
COc1cc(-c2cn(C3CCc4c(F)cccc4N(CC(F)(F)F)C3=O)nn2)ccc1-n1cnc(C)c1 (centres unmarked) | ABL1 Q252H phosphorylated | cell-free assay, competition with immobilised ligand | 1 µM | 100
O=C(c1ccc(Nc2nccc(-c3cc4ccccc4s3)n2)cc1)N1CCC(N2CCCC2)CC1 | Tyrosine-protein kinase ABL1, non-phosphorylated (ABL1, Homo sapiens, UniProt P00519, F317L) | binding, competition with immobilised ligand | 1 µM | 78
CNCc1ccccc1-c1csc([C@@H](C)Nc2nc(C)nc3cc(OC)c(OC)cc23)c1 | ABL1 F317I non-phosphorylated | binding, competition with immobilised ligand | 1 µM | 100
COc1cnc(Nc2cccc(S(N)(=O)=O)c2)nc1N1CCN(c2ccccc2)C(=O)C1 | ABL1 T315I phosphorylated | binding, competition with immobilised ligand | 1 µM | 77
